Read-outs that look alike come from different tables or passages of the source.
Key:
[1] = test system: 6-Hz-induced seizure model mice; assay: 6-Hz corneal kindling epilepsy test; assay type: in vivo, mouse; details: 100 mg/kg; GM oral 60 min prior to stimulation; 32 mA
[2] = test system: AMPA receptors; assay: AMPA-induced currents, rat hippocampal neurons; assay type: cell-based; details: n = 4
Outline: (§1)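 Whole-cell recordings were made at room temperature from rat hippocampal neurons held at −60 mV. Currents were activated by applying the corresponding ligand under continuous bath perfusion. Signals were filtered at 2 kHz and digitized at 10 kHz. Data are means ± SEM, tested by paired two-tailed t test against control.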

[3] = test system: transient outward potassium current (IA); assay: Transient outward potassium current; assay type: cell-based, rat; details: read-out: IC50 on IA; n = 5
Outline: (§2)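 Rat hippocampal neurons were recorded in whole-cell voltage-clamp with a KCl/EGTA internal and a NaCl/KCl bath. Cells were held at −50 mV, prepulsed to −110 mV for 500 ms, then stepped from −110 to 40 mV. For IK, a 50 ms step to −50 mV removed IA, and amplitude was read at 300 ms. IA was read as peak. IC50 came from a 3-parameter Hill fit.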

[4] = test system: delayed rectifier potassium current (IK); assay: Delayed rectifier potassium current; assay type: cell-based, rat; details: read-out: IC50 on IK; n = 5
Outline: as §2

[5] = test system: MES-induced seizure model mice; assay: MES-induced seizure assay; assay type: in vivo, mouse; details: oral
[6] = test system: cultured mouse hippocampal neurons; assay type: cell-based
Outline: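 Hippocampi from E18 C57BL/6 mouse embryos were digested with 3 mg/mL proteinase for 8 min at 32 °C, triturated, and plated on poly-D-lysine coverslips. Cells were switched to serum-free Neurobasal-A/B-27 after 6 h and recorded after 12 days. Whole-cell current-clamp used a KCl/EGTA pipette (pH 7.2) and perfused NaCl/HEPES bath (pH 7.4), at room temperature.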

[7] = test system: nACh receptors; assay: Acetylcholine-evoked currents, cultured rat hippocampal neurons; assay type: cell-based; details: 30 μmol/L GM
Outline: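 Cultured rat hippocampal neurons were held at −60 mV in whole-cell mode, and acetylcholine-evoked currents were recorded at room temperature with and without test compound. Concentration–response data (IDrug/IControl) were fitted to a 3-parameter Hill equation to obtain IC50. Data are means ± SEM.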

[8] = test system: NaV currents; assay: NaV currents, whole-cell voltage-clamp, acutely isolated rat hippocampal neurons; assay type: cell-based
[9] = test system: KA receptors; assay: KA-induced currents, rat hippocampal neurons; assay type: cell-based; details: n = 4
Outline: as §1

[10] = test system: isolated rat aorta strips; details: 10 µmol/L GM; cited from earlier work
[11] = test system: LVA calcium currents; assay: Low-voltage-activated; assay type: cell-based, rat; details: 10 µmol/L GM
Outline: (§3)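 Rat hippocampal neurons were recorded in whole-cell voltage-clamp with a CsCl/TEA/5 mM MgATP internal (pH 7.2) and a bath containing 5 mM CaCl2 and 20 mM TEA-Cl (pH 7.4). Currents were evoked by steps from −90 mV to 0 mV at room temperature. Activation and inactivation curves were fitted with Boltzmann equations, and IC50 with a 3-parameter Hill equation.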

[12] = test system: CaV currents; assay: Total CaV currents, whole-cell voltage-clamp, rat hippocampal neurons; assay type: cell-based; details: read-out: IC50 on total CaV currents; holding −90 mV, test pulse 0 mV, n = 6
Outline: as §3

[13] = target: T1, human Kir2.1 channels (Homo sapiens, UniProt P63252); assay: Kir2.1 currents in HEK-293 cells stably expressing hKir2.1; assay type: cell-based
T1 sequence (P63252 1-427): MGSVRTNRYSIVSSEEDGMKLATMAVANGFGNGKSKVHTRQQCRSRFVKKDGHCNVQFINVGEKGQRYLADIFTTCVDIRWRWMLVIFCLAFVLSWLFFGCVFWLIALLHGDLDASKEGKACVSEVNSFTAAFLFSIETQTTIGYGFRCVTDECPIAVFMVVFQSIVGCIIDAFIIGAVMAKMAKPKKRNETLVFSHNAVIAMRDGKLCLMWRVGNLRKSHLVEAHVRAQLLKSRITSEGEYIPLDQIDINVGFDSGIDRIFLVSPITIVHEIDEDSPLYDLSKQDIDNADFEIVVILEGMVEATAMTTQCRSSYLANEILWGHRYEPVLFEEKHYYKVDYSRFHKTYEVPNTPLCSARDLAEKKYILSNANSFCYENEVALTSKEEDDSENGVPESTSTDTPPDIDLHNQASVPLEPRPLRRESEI
Outline: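 HEK-293 cells stably expressing human Kir2.1 were held at −70 mV and given a 500 ms test pulse to −140 mV. The internal was 140 mM KCl with EGTA (pH 7.2) and the bath was NaCl/KCl (pH 7.4), at room temperature. Inhibition ratios are means ± SEM, compared with paired t test against control.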

[14] = test system: HVA calcium currents; assay: High-voltage-activated; assay type: cell-based, rat; details: 10 µmol/L GM
Outline: as §3

[15] = test system: GABA receptors; assay: GABA-induced currents, rat hippocampal neurons; assay type: cell-based; details: n = 4
Outline: as §1

[16] = test system: NMDA receptors; assay: NMDA-induced currents, rat hippocampal neurons; assay type: cell-based; details: n = 4
Outline: as §1

Molecule: CC[C@@H](C(N)=O)N1CCCC1=O [LEV, Levetiracetam, reference compound]
- Protection rate (%) [1]: 100%

Molecule: Geissoschizine methyl ether [GM]
- change of AMPA (glutamate) receptor-mediated currents ([2]; 30 µmol/L GM): No remarkable changes
- modulation of AMPA (glutamate) receptor-mediated currents ([2]; 100 µmol/L GM): very weak
- IC50 [3]: 50 µM
- IC50 [4]: 1.6 µM
- ED50 for protection against MES [5]: 78.9 (60.3–103.3) mg/kg
- resting membrane potential after GM perfusion [6]: did not change
- inhibition ratio of firing frequency ([6]; 1 μmol/L GM, n = 6): 45.3% ± 3.7%
- inhibition ratio of firing frequency ([6]; 3 μmol/L GM, n = 6): 49.6% ± 5.1%
- reduction of action potential amplitude ([6]; 3 μmol/L GM, n = 6): 9.5% ± 1.8%
- inhibition ratio of firing frequency ([6]; 10 μmol/L GM, n = 6): 82.3% ± 1.1%
- reduction of action potential amplitude ([6]; 10 μmol/L GM, n = 6): 20.9% ± 3.2%
- half-width of the action potential ([6]; 10 μmol/L GM, control 2.0 ± 0.2 ms, n = 6): 2.7 ± 0.4 ms
- inhibition ratio of firing frequency ([6]; 30 μmol/L GM, n = 6): 97.8% ± 0.5%
- reduction of action potential amplitude ([6]; 30 μmol/L GM, n = 6): 100.0%
- inhibition of acetylcholine-evoked currents [7]: completely inhibited
- half-activation voltage of NaV currents ([8]; 10 µmol/L GM, control −45.1 ± 1.0 mV): −42.7 ± 0.8 mV
- V1/2 of steady-state inactivation of NaV currents ([8]; 10 µmol/L GM, control −54.4 ± 0.5 mV): −61.4 ± 0.6 mV
- IC50 ([8]; read-out: IC50 on NaV currents, holding −90 mV, test pulse −20 mV, n = 7): 10.2 µM
- change of KA (glutamate) receptor-mediated currents ([9]; 30 µmol/L GM): No remarkable changes
- modulation of KA (glutamate) receptor-mediated currents ([9]; 100 µmol/L GM): very weak
- effect on Bay K8644- or Ca2+-induced contractions [10]: able to relax
- change of activation curve of LVA currents [11]: did not exhibit a remarkable change
- reduction of LVA currents ([11]; elicited at 0 mV, n = 7): 48.4% ± 6.9%
- effect on LVA current inactivation ([11]; n = 5): lack of an effect
- IC50 [12]: 13.3 µM
- inhibition ratio of Kir2.1 currents ([13]; 10 µmol/L GM, n = 5): 1.3% ± 2.2%
- inhibition ratio of Kir2.1 currents ([13]; 30 µmol/L GM, n = 7): 3.8% ± 1.5%
- inhibition ratio of Kir2.1 currents ([13]; 100 µmol/L GM, n = 10): 13.9% ± 2.2%
- change of activation curve of HVA currents [14]: did not exhibit a remarkable change
- reduction of HVA currents ([14]; elicited at 0 mV, n = 7): 28.5% ± 10.9%
- shift in inactivation curve of HVA currents ([14]; n = 9): No significant shift
- change of GABA receptor-mediated currents ([15]; 30 µmol/L GM): No remarkable changes
- modulation of GABA receptor-mediated currents ([15]; 100 µmol/L GM): very weak
- change of NMDA (glutamate) receptor-mediated currents ([16]; 30 µmol/L GM): No remarkable changes
- modulation of NMDA (glutamate) receptor-mediated currents ([16]; 100 µmol/L GM): very weak
- Protection rate (%) [1]: 70%

— publication PMC7471432 (Acta Pharmacologica Sinica, 2020)
